According to ChEMBL document CHEMBL4184332, “Discovery of Novel Nonsteroidal Anti-Inflammatory Drugs and Carbonic Anhydrase Inhibitors Hybrids (NSAIDs-CAIs) for the Management of Rheumatoid Arthritis” (J Med Chem, 2018):
Active and inactive are the calls of the source.

Assays:
Rattus norvegicus [1] = assay: Antiarthritic activity in CFA-induced Sprague-Dawley rat rheumatoid arthritis model assessed as increase in tolerated weight on ipsilateral paw at 5.8 mg/kg, po measured at 15 mins by paw pressure test; type: functional, organism-based
Method in brief: (§1)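 Rats: Sprague Dawley, 200-250 g, given 50 μl CFA intra-articularly into the tibiotarsal joint; controls got saline. On day 14, compounds in 1% CMC were given orally. An analgesimeter applied increasing pressure to the dorsal hind paw with a blunt conical probe until vocalization or withdrawal, read in grams, cut-off 120 g. Rats below 40 g or above 75 g before dosing were excluded. Values are mean (S.E.M.) of 8 rats from 2 experiments.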

Rattus norvegicus [2] = assay: Antiarthritic activity in CFA-induced Sprague-Dawley rat rheumatoid arthritis model assessed as decrease in difference between weight burden on contralateral and ipsilateral paw at 5.8 mg/kg, po measured up to 75 mins by incapacitance test; type: functional, organism-based
Rattus norvegicus [3] = species: Rattus norvegicus; assay: Change in pain threshold of contralateral paw of CFA-induced Sprague-Dawley rat rheumatoid arthritis model by paw pressure test; type: organism-based; conditions: in vivo; method in brief: as §1
Rattus norvegicus [4] = assay: Antiarthritic activity in CFA-induced Sprague-Dawley rat rheumatoid arthritis model assessed as difference between weight burden on contralateral and ipsilateral paw at 10 mg/kg, po measured at 30 mins by incapacitance test (reference value: 54.2 +/- 5.1 g); type: functional
Rattus norvegicus [5] = assay: Antiarthritic activity in CFA-induced Sprague-Dawley rat rheumatoid arthritis model assessed as tolerated weight on ipsilateral paw at 0.1 mg/kg, po measured at 15 mins by paw pressure test (reference value: 43.5 +/- 0.5 g); type: functional; method in brief: as §1
Rattus norvegicus [6] = assay: Antiarthritic activity in CFA-induced Sprague-Dawley rat rheumatoid arthritis model assessed as increase in tolerated weight on ipsilateral paw at 1 mg/kg, po measured up to 60 mins by paw pressure test; type: functional, organism-based; method in brief: as §1
Rattus norvegicus [7] = assay: Antiarthritic activity in CFA-induced Sprague-Dawley rat rheumatoid arthritis model assessed as decrease in difference between weight burden on contralateral and ipsilateral paw at 10 mg/kg, po measured up to 75 mins by incapacitance test; type: functional, organism-based
Carbonic anhydrase 2 [8] = target: T1, Carbonic anhydrase 2 (Homo sapiens, UniProt P00918); assay: Inhibition of recombinant human carbonic anhydrase-2 incubated for 15 mins by stopped-flow CO2 hydrase assay
Carbonic anhydrase 4 = Carbonic anhydrase 4 (Homo sapiens, UniProt P22748); assay: Inhibition of recombinant human carbonic anhydrase-4 incubated for 15 mins by stopped-flow CO2 hydrase assay
Carbonic anhydrase 12 = Carbonic anhydrase 12 (Homo sapiens, UniProt O43570); assay: Inhibition of recombinant human carbonic anhydrase-12 incubated for 15 mins by stopped-flow CO2 hydrase assay
Rattus norvegicus [9] = assay: Antiarthritic activity in CFA-induced Sprague-Dawley rat rheumatoid arthritis model assessed as tolerated weight on ipsilateral paw at 1 mg/kg, po measured at 15 mins by paw pressure test (reference value: 43.5 +/- 0.5 g); type: functional; method in brief: as §1
Rattus norvegicus [10] = assay: Antiarthritic activity in CFA-induced Sprague-Dawley rat rheumatoid arthritis model assessed as increase in tolerated weight on ipsilateral paw at 0.1 mg/kg, po measured up to 45 mins by paw pressure test; type: functional, organism-based; method in brief: as §1
Carbonic anhydrase 9 = Carbonic anhydrase 9 (Homo sapiens, UniProt Q16790); assay: Inhibition of recombinant human carbonic anhydrase-9 catalytic domain incubated for 15 mins by stopped-flow CO2 hydrase assay
Rattus norvegicus [11] = assay: Antiarthritic activity in CFA-induced Sprague-Dawley rat rheumatoid arthritis model assessed as increase in tolerated weight on ipsilateral paw at 10 mg/kg, po measured at 15 mins by paw pressure test; type: functional, organism-based; method in brief: as §1
Rattus norvegicus [12] = assay: Antiarthritic activity in CFA-induced Sprague-Dawley rat rheumatoid arthritis model assessed as increase in tolerated weight on ipsilateral paw at 10 mg/kg, po measured up to 75 mins by paw pressure test; type: functional, organism-based; method in brief: as §1
Rattus norvegicus [13] = assay: Antiarthritic activity in CFA-induced Sprague-Dawley rat rheumatoid arthritis model assessed as difference between weight burden on contralateral and ipsilateral paw at 1 mg/kg, po measured at 30 mins by incapacitance test (reference value: 54.2 +/- 5.1 g); type: functional
Rattus norvegicus [14] = assay: Antiarthritic activity in CFA-induced Sprague-Dawley rat rheumatoid arthritis model assessed as tolerated weight on ipsilateral paw at 0.1 mg/kg, po measured up to 30 mins by paw pressure test (reference value: 43.5 +/- 0.5 g); type: functional; method in brief: as §1
Rattus norvegicus [15] = assay: Antiarthritic activity in CFA-induced Sprague-Dawley rat rheumatoid arthritis model assessed as tolerated weight on ipsilateral paw at 10 mg/kg, po measured up to 30 mins by paw pressure test (reference value: 43.5 +/- 0.5 g); type: functional; method in brief: as §1
Rattus norvegicus [16] = assay: Antiarthritic activity in CFA-induced Sprague-Dawley rat rheumatoid arthritis model assessed as tolerated weight on ipsilateral paw at 1 mg/kg, po measured at 30 mins by paw pressure test (reference value: 43.5 +/- 0.5 g); type: functional; method in brief: as §1
Rattus norvegicus [17] = assay: Antiarthritic activity in po dosed CFA-induced Sprague-Dawley rat rheumatoid arthritis model assessed as decrease in difference between weight burden on contralateral and ipsilateral paw measured up to 60 mins by incapacitance test; type: functional, organism-based
Carbonic anhydrase 1 = Carbonic anhydrase 1 (Homo sapiens, UniProt P00915); assay: Inhibition of recombinant human carbonic anhydrase-1 incubated for 15 mins by stopped-flow CO2 hydrase assay
Carbonic anhydrase 2 [18] = target: T1, Carbonic anhydrase 2; assay: Potency index, ratio of acetazolamide Ki to test compound Ki for recombinant human carbonic anhydrase-2
Method in brief: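 Recombinant human CA, made in house, in a stopped-flow CO₂ hydration assay. Conditions: 20 mM Hepes pH 7.5, 20 mM Na₂SO₄, 0.2 mM phenol red read at 557 nm, CO₂ 1.7-17 mM. Enzyme and inhibitor were preincubated 15 min at room temperature. Initial rates were corrected for the uncatalyzed rate. Ki came from nonlinear least squares, mean of three measurements. The ratio uses the acetazolamide Ki.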

Rattus norvegicus [19] = assay: Antiarthritic activity in CFA-induced Sprague-Dawley rat rheumatoid arthritis model assessed as difference between weight burden on contralateral and ipsilateral paw at 10 mg/kg, po measured at 15 to 30 mins by incapacitance test (reference value: 54.2 +/- 5.1 g); type: functional
Rattus norvegicus [20] = assay: Antiarthritic activity in CFA-induced Sprague-Dawley rat rheumatoid arthritis model assessed as decrease in difference between weight burden on contralateral and ipsilateral paw at 0.1 mg/kg, po measured up to 75 mins by incapacitance test; type: functional, organism-based
Rattus norvegicus [21] = assay: Antiarthritic activity in CFA-induced Sprague-Dawley rat rheumatoid arthritis model assessed as tolerated weight on ipsilateral paw at 10 mg/kg, po measured at 30 mins by paw pressure test (reference value: 43.5 +/- 0.5 g); type: functional; method in brief: as §1
Rattus norvegicus [22] = assay: Antiarthritic activity in CFA-induced Sprague-Dawley rat rheumatoid arthritis model assessed as difference between weight burden on contralateral and ipsilateral paw at 1 mg/kg, po measured at 15 to 30 mins by incapacitance test (reference value: 54.2 +/- 5.1 g); type: functional
Rattus norvegicus [23] = assay: Antiarthritic activity in po dosed CFA-induced Sprague-Dawley rat rheumatoid arthritis model assessed as increase in tolerated weight on ipsilateral paw measured up to 60 mins by paw pressure test; type: functional, organism-based; method in brief: as §1
Rattus norvegicus [24] = assay: Antiarthritic activity in CFA-induced Sprague-Dawley rat rheumatoid arthritis model assessed as tolerated weight on ipsilateral paw at 10 mg/kg, po measured at 15 mins by paw pressure test (reference value: 43.5 +/- 0.5 g); type: functional; method in brief: as §1
Rattus norvegicus [25] = assay: Antiarthritic activity in CFA-induced Sprague-Dawley rat rheumatoid arthritis model assessed as tolerated weight on ipsilateral paw at 1 mg/kg, po measured up to 30 mins by paw pressure test (reference value: 43.5 +/- 0.5 g); type: functional; method in brief: as §1
Rattus norvegicus [26] = assay: Antiarthritic activity in CFA-induced Sprague-Dawley rat rheumatoid arthritis model assessed as increase in tolerated weight on ipsilateral paw at 1 mg/kg, po measured at 60 mins by paw pressure test; type: functional, organism-based; method in brief: as §1
Rattus norvegicus [27] = assay: Antiarthritic activity in CFA-induced Sprague-Dawley rat rheumatoid arthritis model assessed as decrease in difference between weight burden on contralateral and ipsilateral paw at 0.1 mg/kg, po measured up to 45 mins by incapacitance test; type: functional, organism-based
Rattus norvegicus [28] = assay: Antiarthritic activity in CFA-induced Sprague-Dawley rat rheumatoid arthritis model assessed as difference between weight burden on contralateral and ipsilateral paw at 0.1 mg/kg, po measured at 15 to 30 mins by incapacitance test (reference value: 54.2 +/- 5.1 g); type: functional

Carbonic anhydrase 4, sequence (P22748 whole entry): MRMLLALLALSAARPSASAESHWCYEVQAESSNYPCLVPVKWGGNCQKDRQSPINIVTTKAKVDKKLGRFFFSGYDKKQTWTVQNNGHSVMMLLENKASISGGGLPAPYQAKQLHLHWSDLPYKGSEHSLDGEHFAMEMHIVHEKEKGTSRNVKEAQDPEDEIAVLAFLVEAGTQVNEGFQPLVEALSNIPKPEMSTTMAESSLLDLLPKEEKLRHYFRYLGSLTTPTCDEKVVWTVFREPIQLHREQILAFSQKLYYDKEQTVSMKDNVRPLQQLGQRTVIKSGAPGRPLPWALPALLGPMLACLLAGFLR
Carbonic anhydrase 12, sequence (O43570 whole entry): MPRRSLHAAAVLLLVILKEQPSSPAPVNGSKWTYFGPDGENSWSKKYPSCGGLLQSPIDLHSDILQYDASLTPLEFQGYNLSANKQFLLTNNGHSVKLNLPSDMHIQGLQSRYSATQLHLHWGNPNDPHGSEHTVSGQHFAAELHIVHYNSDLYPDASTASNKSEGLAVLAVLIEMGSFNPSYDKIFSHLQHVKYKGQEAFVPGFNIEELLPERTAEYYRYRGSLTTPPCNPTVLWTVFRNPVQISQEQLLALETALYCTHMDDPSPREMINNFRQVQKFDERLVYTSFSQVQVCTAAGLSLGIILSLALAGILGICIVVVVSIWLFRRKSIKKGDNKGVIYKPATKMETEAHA
Carbonic anhydrase 1, sequence (P00915 whole entry): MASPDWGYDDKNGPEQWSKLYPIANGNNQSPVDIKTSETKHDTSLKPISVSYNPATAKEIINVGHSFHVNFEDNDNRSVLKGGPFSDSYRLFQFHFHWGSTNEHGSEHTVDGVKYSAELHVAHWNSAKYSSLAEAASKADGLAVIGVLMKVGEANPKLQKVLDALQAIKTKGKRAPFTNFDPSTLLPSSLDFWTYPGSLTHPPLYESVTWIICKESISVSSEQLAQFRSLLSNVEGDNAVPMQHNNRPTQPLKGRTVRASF

| Ki (Carbonic anhydrase 2 [8]) [nM] | Ki (Carbonic anhydrase 4) [nM] | Ki (Carbonic anhydrase 12) [nM] | Ki (Carbonic anhydrase 9) [nM] | Ki (Carbonic anhydrase 1) [nM] | Compound | Activity (Rattus norvegicus [3]) | Activity (Rattus norvegicus [4]) [g] | Activity (Rattus norvegicus [5]) [g] | Activity (Rattus norvegicus [9]) [g] | Activity (Rattus norvegicus [10]) | Activity (Rattus norvegicus [12]) | Activity (Rattus norvegicus [13]) [g] | Activity (Rattus norvegicus [16]) [g] | Activity (Rattus norvegicus [17]) | Activity (Rattus norvegicus [21]) [g] | other results |
| --- | --- | --- | --- | --- | --- | --- | --- | --- | --- | --- | --- | --- | --- | --- | --- | --- |
|  |  |  |  |  | CC(C(=O)O)c1cccc(C(=O)c2ccccc2)c1 (centres undefined) |  |  |  |  |  |  |  |  |  |  | Activity (Rattus norvegicus [1]): Active; Activity (Rattus norvegicus [2]): Active |
| 6.5 | 3010 | 54 | 39.3 | 8.1 | CC(C(=O)NCCc1ccc(S(N)(=O)=O)cc1)c1cccc(C(=O)c2ccccc2)c1 (racemic) | Non-Toxic | 28.6 | 50 | 51.7 | Active | Active | 36.8 | 53.3 | Dose-dependent effect |  | Activity (Rattus norvegicus [6]): Active; Activity (Rattus norvegicus [7]): Active; Activity (Rattus norvegicus [11]): Active; Activity (Rattus norvegicus [14]): 50 g; Activity (Rattus norvegicus [15]): 56.7 g; Ratio Ki (Carbonic anhydrase 2 [18]): 1.86 |
| 27.3 | 6860 | 94.4 | 62.5 | 64.9 | CC1=C(CC(=O)NCCc2ccc(S(N)(=O)=O)cc2)c2cc(F)ccc2/C1=C/c1ccc([S+](C)[O-])cc1 (centres undefined) | Non-Toxic |  |  | 55 |  | Active |  |  | Dose-dependent effect | 64.2 | Activity (Rattus norvegicus [19]): 8.6 g; Activity (Rattus norvegicus [20]): inactive; Activity (Rattus norvegicus [22]): 22.3 g; Activity (Rattus norvegicus [23]): Dose-dependent effect; Activity (Rattus norvegicus [24]): 62.5 g; Activity (Rattus norvegicus [25]): 55 g |
| 43.7 | 8650 | 90.2 | 43.3 | 68.4 | NS(=O)(=O)c1ccc(CCNC(=O)Cc2ccccc2Nc2c(Cl)cccc2Cl)cc1 | Non-Toxic | 14.7 | 52.5 |  | Active | Active | 20.6 | 56.7 |  | 66.3 | Activity (Rattus norvegicus [26]): inactive; Activity (Rattus norvegicus [27]): Active; Activity (Rattus norvegicus [28]): 39 g |
